# Test results reported in ChEMBL document CHEMBL1143123, “Novel analogs of D-e-MAPP and B13. Part 2: signature effects on bioactive sphingolipids” (2008).
# Activity calls are given as the source filed them. The rule behind the calls is not given here.
# Experiments:
# [1] = test system: MCF7; assay: Increase in endogenous sphingosine-1-phosphate level in human MCF7 cells after 5 to 10 hrs; assay type: functional, cell-based
# Summary of the method: (§1)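 MCF7 cells grown in RPMI 1640 with 10% FCS at 37 °C in 5% CO2. Seeded near 50% density and treated 24 h later with compound in ethanol (0.1% final); controls got ethanol alone. Cells washed in cold PBS and extracted. Cer species, Sph and S1P measured by HPLC-MS/MS (C8 column, positive-ion MRM) against internal standards and calibration curves. Results given as pmol/nmol phospholipid phosphate, relative to ethanol controls.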
# [2] = test system: MCF7; assay: Increase in endogenous C24-ceramide level in human MCF7 cells at 10 uM upto 0.5 hrs; assay type: functional, cell-based
# Summary of the method: (§2)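 MCF7 cells grown in RPMI 1640 with 10% FCS at 37 °C, 5% CO2. Seeded at ~50% density (1×10^6 cells), treated 24 h later with compounds in ethanol (0.1% final); controls got ethanol only. Cells washed in cold PBS and lipids extracted. Cer species and Sph quantified by HPLC-MS/MS (MRM, positive ion) against internal standards and calibration curves. Values given as pmol/nmol phospholipid and compared with ethanol controls.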
# [3] = test system: MCF7; assay: Increase in endogenous C16-ceramide level in human MCF7 cells at 10 uM upto 0.5 hrs; assay type: functional, cell-based; summary of the method: as §2
# [4] = test system: MCF7; assay: (§3) Increase in endogenous C14-ceramide level in human MCF7 cells at 10 uM upto 24 hrs; assay type: functional; summary of the method: as §2
# [5] = test system: MCF7; assay: Increase in endogenous C16-ceramide level in human MCF7 cells after 24 hrs; assay type: functional; summary of the method: as §2
# [6] = test system: MCF7; assay: Increase in endogenous C24:1-ceramide level in human MCF7 cells after 24 hrs; assay type: functional; summary of the method: as §1
# [7] = test system: MCF7; assay: Increase in endogenous C24-ceramide level in human MCF7 cells upto 24 hrs; assay type: functional; summary of the method: as §1
# [8] = test system: MCF7; assay: Increase in endogenous C24:1-ceramide level in human MCF7 cells upto 24 hrs; assay type: functional; summary of the method: as §1
# [9] = test system: MCF7; assay: Increase in endogenous C24-ceramide level in human MCF7 cells after 24 hrs; assay type: functional; summary of the method: as §2
# [10] = test system: MCF7; assay: Increase in endogenous C16-ceramide level in human MCF7 cells upto 24 hrs; assay type: functional; summary of the method: as §2
# [11] = test system: MCF7; assay: Increase in endogenous C14-ceramide level in human MCF7 cells after 24 hrs; assay type: functional; summary of the method: as §2
# [12] = test system: MCF7; assay: Increase in endogenous C24:1-ceramide level in human MCF7 cells at 10 uM upto 0.5 hrs; assay type: functional, cell-based; summary of the method: as §1
# [13] = test system: MCF7; assay: Decrease in endogenous sphingosine level in human MCF7 cells at 10 uM upto 0.5 hrs; assay type: functional, cell-based; summary of the method: as §2
# [14] = test system: MCF7; assay: Increase in endogenous sphingosine level in human MCF7 cells after 24 hrs; assay type: functional; summary of the method: as §1
# [15] = test system: MCF7; assay: Decrease in endogenous ceramide level in human MCF7 cells at 10 uM after 24 hrs; assay type: functional; set-up: scale not given: the % may be the effect or the level left; summary of the method: as §2
# [16] = test system: MCF7; assay: Increase in endogenous sphingosine level in human MCF7 cells at 10 uM within 30 mins; assay type: functional; summary of the method: as §1
# [17] = test system: MCF7; assay: Decrease in endogenous C24-ceramide level in human MCF7 cells at 10 uM after 18 hrs; assay type: functional, cell-based; summary of the method: as §2
# [18] = test system: MCF7; assay: Increase in endogenous C24:1-ceramide level in human MCF7 cells at >30 uM after 24 hrs; assay type: functional, cell-based; summary of the method: as §1
# [19] = test system: MCF7; assay: Increase in endogenous ceramide level in human MCF7 cells at 50 uM after 24 hrs; assay type: functional; summary of the method: as §1
# [20] = test system: MCF7; assay: Decrease in endogenous C16-ceramide level in human MCF7 cells at 10 uM after 18 hrs; assay type: functional, cell-based; summary of the method: as §2
# [21] = test system: MCF7; assay: Decrease in endogenous sphingosine level in human MCF7 cells at 50 uM after 24 hrs; assay type: functional; set-up: scale not given: the % may be the effect or the level left; summary of the method: as §2
# [22] = test system: MCF7; assay: Decrease in endogenous C24:1-ceramide level in human MCF7 cells upto 20 uM after 24 hrs; assay type: functional; set-up: scale not given: the % may be the effect or the level left; summary of the method: as §2
# [23] = test system: MCF7; assay: Decrease in endogenous sphingosine level in human MCF7 cells at 5 uM after 24 hrs; set-up: scale not given: the % may be the effect or the level left
# [24] = test system: MCF7; assay: Decrease in endogenous C24:1-ceramide level in human MCF7 cells at 10 uM upto 2.5 hrs; assay type: functional, cell-based; summary of the method: as §2
# [25] = test system: MCF7; assay: Increase in endogenous C24:1-ceramide level in human MCF7 cells at 10 uM within 30 mins; assay type: functional, cell-based; summary of the method: as §1
# [26] = test system: MCF7; assay: Decrease in endogenous C24-ceramide level in human MCF7 cells upto 20 uM after 24 hrs; assay type: functional; set-up: scale not given: the % may be the effect or the level left; summary of the method: as §2
# [27] = test system: MCF7; assay: Increase in endogenous C16-ceramide level in human MCF7 cells at 10 uM within 30 mins; assay type: functional, cell-based; summary of the method: as §2
# [28] = test system: MCF7; assay: Growth inhibition of human MCF7 cells after 48 hrs; assay type: functional, cell-based
# [29] = test system: MCF7; assay: Increase in endogenous C24-ceramide level in human MCF7 cells at 10 uM upto 2.5 hrs; assay type: functional, cell-based; summary of the method: as §2
# [30] = test system: MCF7; assay: Decrease in endogenous sphingosine level in human MCF7 cells at 10 uM upto 2.5 hrs; assay type: functional, cell-based; summary of the method: as §2
# [31] = test system: MCF7; assay: Increase in endogenous C24-ceramide level in human MCF7 cells at 10 uM within 30 mins; assay type: functional, cell-based; summary of the method: as §1
# [32] = test system: MCF7; assay: Decrease in endogenous sphingosine level in human MCF7 cells at 20 uM after 24 hrs; assay type: functional, cell-based; summary of the method: as §2
# [33] = test system: MCF7; assay: Increase in endogenous C16-ceramide level in human MCF7 cells at >25 uM after 24 hrs; assay type: functional, cell-based; summary of the method: as §2
# [34] = test system: MCF7; assay: Decrease in endogenous sphingosine level in human MCF7 cells at 10 uM upto 24 hrs; assay type: functional, cell-based; summary of the method: as §2
# [35] = test system: MCF7; assay: Increase in endogenous C14-ceramide level in human MCF7 cells at 10 uM after 24 hrs; assay type: functional; summary of the method: as §2
# [36] = test system: MCF7; assay: Inhibition of acid ceramidase in human MCF7 cells assessed as enzyme degradation at 10 uM after 5 hrs; assay type: cell-based
# [37] = test system: MCF7; assay: Decrease in endogenous sphingosine level in human MCF7 cells at 1 uM after 24 hrs; assay type: functional; summary of the method: as §2
# [38] = test system: MCF7; assay: Decrease in endogenous C24-ceramide level in human MCF7 cells at 10 uM after 24 hrs; assay type: functional; summary of the method: as §2
# [39] = test system: MCF7; assay: Decrease in endogenous C24:1-ceramide level in human MCF7 cells at 10 uM after 24 hrs; assay type: functional; summary of the method: as §2
# [40] = test system: MCF7; assay: Increase in endogenous C16-ceramide level in human MCF7 cells at 10 uM after 24 hrs; assay type: functional, cell-based; summary of the method: as §2
# [41] = test system: MCF7; assay: as §3; assay type: functional, cell-based; summary of the method: as §2
# [42] = test system: MCF7; assay: Inhibition of endogenous sphingosine level in human MCF7 cells at 10 uM after 2.5 hrs; assay type: functional, cell-based; summary of the method: as §1
# [43] = test system: MCF7; assay: Increase in endogenous sphingosine level in human MCF7 cells >5 uM after 24 hrs; assay type: functional, cell-based; summary of the method: as §1
# [44] = test system: MCF7; assay: Induction of endogenous C24:1-ceramide formation in human MCF7 cells after 10 hrs; assay type: functional; summary of the method: as §1
# [45] = test system: MCF7; assay: Increase in endogenous sphingosine level in human MCF7 cells at 10 uM after 5 hrs; assay type: functional; summary of the method: as §1
# [46] = test system: MCF7; assay: Increase in endogenous ceramide level in human MCF7 cells at 10 uM after 24 hrs; assay type: functional; summary of the method: as §1
# [47] = test system: MCF7; assay: Increase in endogenous C14-ceramide level in human MCF7 cells at 10 uM within 30 mins; assay type: functional; summary of the method: as §2
# [48] = test system: MCF7; assay: Induction of endogenous C16-ceramide formation in human MCF7 cells after 10 hrs; assay type: functional; summary of the method: as §1
# [49] = test system: MCF7; assay: Increase in endogenous ceramide level in human MCF7 cells upto 10 uM after 24 hrs; assay type: functional; summary of the method: as §1
# [50] = test system: MCF7; assay: Induction of endogenous C14-ceramide formation in human MCF7 cells after 10 hrs; assay type: functional; summary of the method: as §1
smiles,measurement,setting,value
O=C(CCCCCCCCCCCCCCC[n+]1ccccc1)N[C@H](CO)[C@H](O)c1ccc([N+](=O)[O-])cc1.[Br-],Activity,[1],Active
same,Activity,[2],Active
same,Activity,[3],Active
same,Activity,[4],760%
same,Activity,[5],800%
same,Activity,[6],270%
same,Activity,[7],130%
same,Activity,[8],260%
same,Activity,[9],140%
same,Activity,[10],820%
same,Activity,[11],800%
same,Activity,[12],Active
same,Activity,[13],Active
same,Activity,[14],350%
CCCCCCCCCCCCNC(=O)N[C@H](CO)[C@H](O)c1ccc([N+](=O)[O-])cc1,Activity,[15],90%
same,Activity,[16],Active
same,Activity,[17],Active
same,Activity,[18],Active
same,Activity,[19],170%
same,Activity,[20],Active
same,Activity,[21],45%
same,Activity,[22],80%
same,Activity,[23],80%
same,Activity,[24],Active
same,Activity,[25],Active
same,Activity,[26],80%
same,Activity,[27],Active
same,Activity,[28],Active
same,Activity,[29],Active
same,Activity,[30],Active
same,Activity,[31],Active
same,Activity,[32],Active
same,Activity,[33],Active
CCCCCCCCCCCCCCN[C@H](CO)[C@H](O)c1ccc([N+](=O)[O-])cc1.Cl,Activity,[34],Active
same,Activity,[35],850%
same,Activity,[36],Active
same,Activity,[37],Active
same,Activity,[38],Active
same,Activity,[39],Active
same,Activity,[40],Active
same,Activity,[41],Active
CCCCCCCCCCCCCCN[C@H](C)[C@H](O)c1ccccc1,Activity,[42],Active
C[C@@H](NC(=O)CCCCCCCCCCCCCCC[n+]1ccccc1)[C@@H](O)c1ccccc1.[Br-],Activity,[1],Active
same,Activity,[5],Dose-dependent effect
same,Activity,[43],Active
same,Activity,[44],142%
same,Activity,[6],Dose-dependent effect
same,Activity,[45],300%
same,Activity,[46],260%
same,Activity,[47],190%
same,Activity,[48],157%
same,Activity,[49],260%
same,Activity,[50],310%
same,Activity,[11],Dose-dependent effect
same,Activity,[14],Dose-dependent effect
